Fewer inactive variants are shown than the library holds.
B1: tRNA (parent)
chain: GUUCCGUUGGCGUAAUGGUAACGCGUCUCCCUCCUAAGGAGAAGACUGCGGGUUCGAGUCCCGUACGGAACG

Variants of: B1
Assay: yeast fitness relative to wild type (ratio to wild type); higher = fitter; tRNA-Arg(CCU), competitive growth, 37 C, YPD
Method in brief: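 Variants of the tRNA-Arg(CCU) gene were chemically synthesised with a 3% per-site mutation rate across 69 sites and placed at the native genomic locus in Saccharomyces cerevisiae. Six parallel replicates of the pooled strains were competed in YPD at 37°C for 24 hours, and gene amplicons from the start and end populations were read by 100-nucleotide paired-end sequencing. Darwinian fitness relative to wild type was derived from changes in genotype frequencies. Genotypes required ≥ 100 starting reads, and estimates < 0.5 were set to 0.5.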

Variant | yeast fitness
C5A A14U A21G G52A | 0.533
C5G C27G C34G G63C C66U | ≤ 0.5
C4A A37C | 0.707
G50C G56C | 0.614
G9C G10C U47A G68C | ≤ 0.5
G23A C46U | 0.646
U13C A42U U54C A65C | ≤ 0.5
G48A C49U C62U A69U | 0.553
C27G C62U | 0.688
G18A C31A C60A | ≤ 0.5
C31A G38A | 0.792
A15C U47A | 1.09
U13C G48A C62A | 0.689
C29U G39U C49G | ≤ 0.5
U3C G12A C46U G52C | ≤ 0.5
A15G A21C | 0.709
U47C U59C | 0.926
G18A A70C | 0.74
A14C C34A C61U U64A A69G | ≤ 0.5
G25C C31U U32A A70G | ≤ 0.5
C4U G10C G48C C62A | ≤ 0.5
A36C A65G | 0.598
C34A C62U | 0.785
G10C C33G | 0.558

Variant | yeast fitness
C11G G12A G41C C66A G67C | 0.596
U7C A57U | 0.749
C5G C33A A42G A57G | ≤ 0.5
U28G C30A G51U | ≤ 0.5
U8A G18A U32A G58A | ≤ 0.5
C11U G58C C61U | 0.65
U19C C46U A69C | 0.724
G48C A57U | 0.622
C29U G67U | 0.91
C4U C24U U54A | ≤ 0.5
A21U G48C | 0.586
U19A C27G G63C | 0.754
G12C U16A A21C | ≤ 0.5
C49A A70C | 0.743
A14U A21C C22U C33G A45G C46G G52C | ≤ 0.5
C11U G52A C60A | 0.593
C22A C60A | 0.659
U3G A15G C34A A70G | 0.555
C5A A14G C31A C55A C61A G63A | 0.536
U13C A14U C61A | ≤ 0.5
G10C U26C A45G A65C | 0.635
G25A C34A A36C | 0.587
C11G C30A | 0.588
U28G C29A C55A | ≤ 0.5

Variant | yeast fitness
U2A C5A G56A | 0.526
C5U A21C G44C C46U | 0.532
C4U C24U U26C G68A | ≤ 0.5
G12C C34A G58C A65U A69C | ≤ 0.5
C11A C24U C60A | ≤ 0.5
C30U U35A A69U | ≤ 0.5
G18C A20C C22U C31U C61U | ≤ 0.5
A20U C29G A43U | 0.612
A36G A45U C49U | 0.882
U19C A20U | 0.941
C5G C11G C27G G67U | ≤ 0.5
C5U C27U G58A C60G | ≤ 0.5
C5G A15U U53A | ≤ 0.5
G6C G12A G51C C66U | ≤ 0.5
C24G G41C G68C | 0.592
U7C A15U A69U | 0.527
A14U G52A G68C | ≤ 0.5
C31G C33U A40C | 0.6
C4U U54C | 0.921
U16A C31A C34G C60U G68U | ≤ 0.5
C60G G67A | 0.584
A20U G68C | 0.86
A21G C27G C33G | ≤ 0.5
G9A C24G A40C | ≤ 0.5

Variant | yeast fitness
G10C G18C A45C | ≤ 0.5
C29A A70G | 0.723
A14C C30A A36G C62U G63A A70U | ≤ 0.5
A45G G58A A65U | 0.741
C4G C34U U35G A57G | ≤ 0.5
C29U C30U C49G | 0.731
G12C G17C | 0.637
G17C | 0.7
G6A G12A C22A | 0.603
U28G G38C A40G | 0.546
G12A G23A C27G C30G | ≤ 0.5
U35C A37U A42G G51A | ≤ 0.5
A15G A40U | 0.767
A42G U47G G68U | ≤ 0.5
C24G G38A G44C | ≤ 0.5
A21U C34G G52A C61A | 0.553
U8C C11U C29A | ≤ 0.5
G17A G25A C31G G68A | ≤ 0.5
U28G C29G C62A | 0.711
U16C A20U G25A U28C C30G | ≤ 0.5
U7C C27U A43U C61U | ≤ 0.5
U7C G44C | 0.84
U3G C5G A20C | ≤ 0.5
G9C C11U G18C C31A A57G | ≤ 0.5

Variant | yeast fitness
U13A C24G G25A G39C A40C G51C A69U A70C | ≤ 0.5
U7C C31G A45U | ≤ 0.5
C46G G58A | 0.989
C5A A20U C29A | ≤ 0.5
U28A C30U A57G | 0.651
C33G G56C G67C | ≤ 0.5
G9A A43C | 1.07
C31A U54C | 0.562
U19C A42U C46U C55G G63C | ≤ 0.5
G6A U54A C62U A65G G68A | 0.548
A15G G17A U19A U32G | ≤ 0.5
U26C C27A | 0.859
C49A G50C | 0.572
A21C C24U U26A G38C C46G C62U A65C | ≤ 0.5
C27U C61U | 1.01
G12C G18C A45G | ≤ 0.5
A20G C34U A40U A42U | ≤ 0.5
A21U C34G G56A | ≤ 0.5
G6C G39A | 0.86
C33A G39C G41C G44C | 0.549
U3C G48A | 0.952
G9C G10C C66U | ≤ 0.5
A14G A36C A57C G68A | ≤ 0.5
G25U A36U G56C A65C G67A | ≤ 0.5

Variant | yeast fitness
C27U G50C A65C | ≤ 0.5
C55A A57C C66U | ≤ 0.5
C5G U35C G44C C62A G68C A69U | ≤ 0.5
C5A C29U A57G U59C | ≤ 0.5
C24A U26C | 0.678
C11U C49U G56A A65C | ≤ 0.5
U13A A21C U35C G39A A42C A43G C46U A65C | 0.55
G10A C11A C29A | 0.627
U2A U8A U47A A69U | ≤ 0.5
C30A A42U C49U U59C A69C | 0.557
C11G G12C A20G A43G A45C A69U | ≤ 0.5
C5U U7C U13G A36C C46U | 0.757
U13A A15U C24U A37U G67C | 0.591
U2G C30U U32C C55G | ≤ 0.5
C30A C31U U59C | 0.983
C4G G10A C30G A43G A57U | ≤ 0.5
U35A A40U | 0.718
G25C A43G C61U | 0.623
G6A A37G | 0.722
U8C G41C | 0.88
C4G C30G | 0.713
C22G C49G G68C | 0.529
C5G C46A G48A U64G | 0.546
U2A G44C C55A | ≤ 0.5

Variant | yeast fitness
C24U U59A A65U | ≤ 0.5
A45U C62G G63C | ≤ 0.5
U16C C34G C55U | ≤ 0.5
G48A C62G C66A | ≤ 0.5
A15U A21G C24U C33U A40C A43C C49U C61U | 0.516
U7A G10A G41C A42U C46A | ≤ 0.5
G39A G48A A57U | ≤ 0.5
C29U C49U C55G G58A | ≤ 0.5
G23A G52A | 0.546
G6C A14C C29U C34G C46U C49U C66A G68C | ≤ 0.5
U3A G25A G38A | 0.583
C4A G6A G68A | ≤ 0.5
U3A U28C C29G | ≤ 0.5
G41A A43U G51C | ≤ 0.5
U28C U32A G44A A57C | ≤ 0.5
G17C U19A C30U A36G A70G | ≤ 0.5
G39C U53C | 0.747
U8G G18C A37G A40G | 0.546
G10A C11G A20G C55G | ≤ 0.5
C31G A57U A69C | ≤ 0.5
C4A U19G A70C | 0.854
U13G A21U C22G U35A A65G A70C | ≤ 0.5
U3A A21G A70C | 1.05

Source: the RNAGym collection of RNA variant scans (doi:10.1126/science.aae0568)
